Experimental data: the array DNA melting data of Ke et al. (doi:10.1101/2024.01.08.574731)

Experiments:
[1] = folding enthalpy; higher = less favourable; fluorescence melt of hairpins on a sequencing array, two-state fit; conditions: sodium 0.088 M
Summary of the method: (§1)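 Cy3 fluorescence of library hairpins on a sequenced MiSeq flow cell, with annealed Cy3 and quencher oligos, was imaged in 50 mM Na-HEPES pH 8.0, 25 mM NaCl in 2.5 °C steps up to 60 °C. Signals were normalised to pre-quench Cy3 and to control variants. Melting temperature and folding enthalpy came from bootstrapped two-state fits, inverse-variance combined over four replicates. Fitted temperatures were raised by 9.35 °C to match UV melts.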

[2] = melting temperature; fluorescence melt of hairpins on a sequencing array, two-state fit, raised by 9.35 °C to match UV melts; conditions: sodium 0.088 M
Summary of the method: as §1

| Sequence | folding enthalpy [1] [kcal/mol] | Tm [2] [°C] |
| --- | --- | --- |
| GATTTGGCGAAAGCCATC (((..(((....)))))) | -6.61 | 26.1 |
| GACTACGGAAACGCAGTC ((((.((....)).)))) | -28.3 | 42.1 |
| GTTTGGGGAAACCTAAAC ((((.((....)).)))) | -35.5 | 40 |
| GTCTTAGGAAACTAAGAC (((((((....))))))) | -38.4 | 53.7 |
| GCACACGGAAACACGTGC ((((..(....)..)))) | -22.5 | 40.2 |
| GCAAGGGGAAACCCTTAC (.(((((....))))).) | -14.3 | 33.6 |
| GGAACAGGAAACCGTTCC (((((.(....).))))) | -31.7 | 45.5 |
| GCACCCCGAAAGGGCTGC (((.(((....))).))) | -24.9 | 50 |
| GCCAGAGGAAACTCTAGC ((.((((....)))).)) | -17.3 | 34.1 |
| GTGTATTCGAAAGAACAC (((..(((....)))))) | -19.1 | 32.8 |
| GATCAGAACGCTGATC ((((((....)))))) | -29.5 | 47.3 |
| GTGTGCGAAAGCACCAC ((((((....))).))) | -9.37 | 51 |
| GCAGGCGGAAACGCCTAC (.(((((....))))).) | -9.53 | 43.9 |
| GTCATTGCGAAAGCAGAC (((..(((....)))))) | -14.5 | 33 |
| GTGACTGGAAACAGTTGC (..((((....))))..) | -22.9 | 39.3 |
| GGCAAGCGAAAGCTAGCC (((.(((....))).))) | -35.9 | 63.4 |
| GATCACATCAGTGATC ((((((....)))))) | -42.1 | 58.4 |
| GATCGGACACCGATC ((((((...)))))) | -33.4 | 57.1 |
| GGAGATGGAAACATCCCC ((.((((....)))).)) | -26.6 | 41.3 |

| Sequence | folding enthalpy [1] [kcal/mol] | Tm [2] [°C] |
| --- | --- | --- |
| GACATGCGAAAGCAGGTC (((.(((....))).))) | -29.8 | 65.7 |
| GGCTATGAAAATAGCC ((((((....)))))) | -45.7 | 59.1 |
| GAAGCCGAAAGGCGTTC ((((((....))).))) | -8.99 | 46.7 |
| GATCATTTAATGATC ((((((...)))))) | -27.6 | 48 |
| GCTTAGCGAAAGCGATGC ((.(.((....)).).)) | -18.6 | 59.5 |
| GCGAAGGCTCGC ((((....)))) | -14.4 | 46.9 |
| GGCTAAGGAAACCTAGCC (((((.(....).))))) | -31.5 | 46.6 |
| GATGGCGGAAACGCCACC (.(((((....))))).) | -9.71 | 43.6 |
| GAGCCAGGAAACTGACTC (((.(((....))).))) | -36.8 | 44 |
| GTACGCGAAAGCGACTAC ((((((....)))..))) | -11.9 | 41.9 |
| GGACTGGGAAACTAGTCC (((((.(....).))))) | -32.1 | 50.2 |
| GCGAAGAGTCGC ((((....)))) | -11.8 | 48.4 |
| GTACGCACGAAAGTGTAC (((..(((....)))))) | -15.6 | 36.4 |
| GCGCAGCGAAAGCCCCGC (((..((....))..))) | -5.72 | 36.4 |
| GGTAGAGGAAACTCTACC (((((((....))))))) | -46.8 | 57.8 |
| GTTGACGAAAGTCGTAAC ((((((....)))..))) | -11.1 | 32.9 |
| GACCGTGGAAACGTGGTC ((((..(....)..)))) | -23.6 | 45.5 |
| GATCTTCCCCAAGATC ((((((....)))))) | -35.2 | 41.6 |
| GTGGGCGAAAGCCTACAC ((((((....)))..))) | -11.9 | 55.1 |
